ChEMBL document CHEMBL3992541, “Combined treatment with zingerone and its novel derivative synergistically inhibits TGF-β1 induced epithelial-mesenchymal transition, migration and invasion of human hepatocellular carcinoma cells” (2017)
The source made the active and inactive calls. No cut-off for these calls is given here.

Legend:
SNU-182 [1] = test: Inhibition of TGFbeta1-induced epithelial-mesenchymal transition in human SNU182 cells assessed as reduction in MMP9 mRNA expression at 12.5 uM preincubated for 2 hrs followed by TGFbeta1 addition measured after 48 hrs by qRT-PCR method; type: functional, cell-based
In short: (§1)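 SNU182 cells pretreated 2 h with single agents (12.5 or 40 µM) or the mixture (20 or 40 µM), then TGF-β 5 ng/ml for 48 h. MMP-2 and MMP-9 mRNA measured by RT-PCR with densitometry and by qRT-PCR, fold change by the 2^-ΔΔCt method. Mean±SD of triplicates.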

SNU-182 [2] = test: Growth inhibition of human SNU182 cells after 48 hrs by CCK8 assay; type: functional, cell-based
SNU-182 [3] = test: Inhibition of TGFbeta1-induced epithelial-mesenchymal transition in human SNU182 cells assessed as reduction in upregulation of Snail expression at 12.5 uM preincubated for 2 hrs followed by TGFbeta1 addition measured after 48 hrs by Western blot method; type: functional, cell-based
In short: (§2)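 SNU182 cells pretreated 2 h with single agents (12.5 or 40 µM) or the mixture (20 and 40 µM), then stimulated with TGF-β1 5 ng/ml for 48 h. E-cadherin and Snail protein detected by Western blot, with GAPDH as loading control.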

SNU-182 [4] = test: Growth inhibition of human SNU182 cells at <12.5 uM after 48 hrs by CCK8 assay; type: functional, cell-based
SNU-182 [5] = test: Inhibition of TGFbeta1-induced epithelial-mesenchymal transition in human SNU182 cells assessed as reduction in downregulation of E-cadherin expression at 12.5 uM preincubated for 2 hrs followed by TGFbeta1 addition measured after 48 hrs by Western blot method; type: functional, cell-based; in short: as §2
SNU-182 [6] = test: Inhibition of TGFbeta1-induced epithelial-mesenchymal transition in human SNU182 cells assessed as reduction in MMP2 mRNA expression at 12.5 uM preincubated for 2 hrs followed by TGFbeta1 addition measured after 48 hrs by qRT-PCR method; type: functional, cell-based; in short: as §1
SNU-182 [7] = test: Growth inhibition of human SNU182 cells assessed as cell survival at 12.5 uM after 48 hrs by CCK8 assay relative to control; type: functional; conditions: SNU-182, 48 h, read-out: Survival
In short: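 SNU182 human hepatocellular carcinoma cells were exposed to compound at 6.25, 12.5, 25, 50 and 100 µM in serum-free DMEM for 48 h. Viability was read by CCK-8, where WST-8 is reduced by cellular dehydrogenases to a soluble formazan, and expressed as survival relative to vehicle control. Values are mean±SD of triplicates.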

Compound: CCCCC/C=C/C(=O)CCc1ccc(O)c(OC)c1 [SHOGAOL]
- inhibition (SNU-182 [1]): inactive
- growth inhibition (GI) (SNU-182 [2]): Dose-dependent effect
- inhibition (SNU-182 [3]): inactive
- growth inhibition (GI) (SNU-182 [4]): inactive
- inhibition (SNU-182 [5]): inactive
- inhibition (SNU-182 [6]): inactive
- viability at 12.5 µM (SNU-182 [7]): > 90%
